Measured values taken from ChEMBL document CHEMBL4138266, “Lysine Analogue of Polymyxin B as a Significant Opportunity for Photodynamic Antimicrobial Chemotherapy” (ACS Med Chem Lett, 2018).
Active and inactive are the calls of the source. The calls are words filed in the database; no cut-off is given here.

Columns and labels:
Staphylococcus aureus [1] = assay: Photobactericidal activity against Staphylococcus aureus pretreated for 30 mins followed by compound wash out with subsequent irradiation with white light at 4.83 mW/cm2; type: functional, organism-based
Summary of the method: (§1)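 Bacteria were pre-incubated with conjugate in 1X PBS (P. aeruginosa at 1 µM), then washed three times with PBS. They were irradiated with white LED light (4.83 mW/cm²; 7 J/cm² corresponds to 24 min) at 37 °C. Survival, as % of initial density, was plotted against cumulative light fluence.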

Pseudomonas aeruginosa [2] = assay: Photobactericidal activity against Pseudomonas aeruginosa pretreated for 30 mins followed by compound wash out with subsequent irradiation with white light at 4.83 mW/cm2; type: functional, organism-based; summary of the method: as §1
Staphylococcus aureus [3] = assay: Photobactericidal activity against Staphylococcus aureus CIP76.25 irradiated with white light at 4.83 mW/cm2 for 20 hrs; type: functional; settings: CIP76.25, light or radiation study
Summary of the method: (§2)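 Minimal bactericidal concentration (MBC) was determined in tryptic soy medium with log-phase bacteria at 37 °C. Plates were either kept in the dark or given 20 h of white light at 4.83 mW/cm². MBC was taken as the concentration killing 99.99% of bacteria, i.e. a 4-log reduction versus the untreated control.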

Pseudomonas aeruginosa [4] = assay: Photobactericidal activity against Pseudomonas aeruginosa CIP76110 irradiated with white light at 4.83 mW/cm2 for 20 hrs; type: functional; settings: CIP76110, light or radiation study; summary of the method: as §2
Pseudomonas aeruginosa [5] = assay: Bactericidal activity against Pseudomonas aeruginosa CIP76110 incubated for 30 mins under dark conditions; type: organism-based; settings: 0.5 h; summary of the method: as §2
Escherichia coli [6] = assay: Photobactericidal activity against Escherichia coli CIP54.8T irradiated with white light at 4.83 mW/cm2 for 20 hrs; type: functional; settings: light or radiation study; summary of the method: as §2
Escherichia coli [7] = assay: Bactericidal activity against Escherichia coli CIP54.8T incubated for 30 mins under dark conditions; type: organism-based; settings: 0.5 h; summary of the method: as §2
Escherichia coli [8] = assay: Photobactericidal activity against Escherichia coli pretreated for 30 mins followed by compound wash out with subsequent irradiation with white light at 4.83 mW/cm2; type: functional, organism-based; summary of the method: as §1
Pseudomonas aeruginosa [9] = assay: Photobactericidal activity against Pseudomonas aeruginosa assessed as PI-positive and PS-positive cell population at 1 uM incubated for 30 mins followed by 1 washing by propidium iodide staining based flow cytometry; type: functional
Summary of the method: (§3)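 Bacteria were incubated with 1 µM conjugate for 30 min at 37 °C, washed with saline, then stained with propidium iodide (0.01 mg/mL) to assess viability. Samples were analysed by flow cytometry. Q1 is the PI-positive (permeable membrane) population; Q2 is double positive for PI and photosensitizer fluorescence.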

Pseudomonas aeruginosa [10] = assay: Photobactericidal activity against Pseudomonas aeruginosa assessed as live bacterial cells with membrane integrity loss at 1 uM incubated for 30 mins followed by 1 washing by propidium iodide staining based flow cytometry; type: functional; summary of the method: as §3
Staphylococcus aureus [11] = assay: Photobactericidal activity against Staphylococcus aureus at 1 uM after 30 mins by confocal laser scanning microscopy; type: functional, organism-based
Summary of the method: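 S. aureus inoculum was suspended in 1 µM conjugate for 30 min at 37 °C, washed three times with PBS, and imaged by confocal laser scanning microscopy at 100X to visualise bacteria-associated fluorescence.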

NHDF [12] = assay: Cytotoxicity against human NHDF cells assessed as reduction in cell viability at 5 to 5000 nM irradiated with white light at 4.83 mW/cm2 for 2 hrs measured after 24 hrs by MTT assay; type: cell-based; settings: 5 µM
NHDF [13] = assay: Cytotoxicity against human NHDF cells assessed as reduction in cell viability at 5 to 5000 nM incubated under dark conditions for 2 hrs measured after 24 hrs by MTT assay; type: cell-based; settings: 5 µM
Staphylococcus aureus [14] = assay: Photobactericidal activity against Staphylococcus aureus assessed as dead bacteria with permeable membrane at 1 uM incubated for 30 mins followed by 1 washing by propidium iodide staining based flow cytometry; type: functional; summary of the method: as §3
Staphylococcus aureus [15] = assay: Photobactericidal activity against Staphylococcus aureus at 10 uM pretreated for 30 mins followed by compound wash out with subsequent irradiation with white light at 4.83 mW/cm2; type: functional, organism-based; summary of the method: as §1
Escherichia coli [16] = assay: Photobactericidal activity against Escherichia coli at 10 uM pretreated for 30 mins followed by compound wash out with subsequent irradiation with white light at 4.83 mW/cm2; type: functional, organism-based; summary of the method: as §1
Pseudomonas aeruginosa [17] = assay: Photobactericidal activity against Pseudomonas aeruginosa at 1 uM pretreated for 30 mins followed by compound wash out with subsequent irradiation with white light at 4.83 mW/cm2; type: functional, organism-based; summary of the method: as §1
Staphylococcus aureus [18] = assay: Photobactericidal activity against Staphylococcus aureus assessed as PI-positive and PS-positive cell population at 1 uM incubated for 30 mins followed by 1 washing by propidium iodide staining based flow cytometry; type: functional; summary of the method: as §3
Staphylococcus aureus [19] = assay: Photobactericidal activity against Staphylococcus aureus assessed as live bacterial population at 1 uM incubated for 30 mins followed by 1 washing by propidium iodide staining based flow cytometry; type: functional; summary of the method: as §3
Staphylococcus aureus [20] = assay: Photobactericidal activity against Staphylococcus aureus assessed as live bacterial cells with membrane integrity loss at 1 uM incubated for 30 mins followed by 1 washing by propidium iodide staining based flow cytometry; type: functional; summary of the method: as §3
Pseudomonas aeruginosa [21] = assay: Photobactericidal activity against Pseudomonas aeruginosa assessed as dead bacteria with permeable membrane at 1 uM incubated for 30 mins followed by 1 washing by propidium iodide staining based flow cytometry; type: functional; summary of the method: as §3
Pseudomonas aeruginosa [22] = assay: Photobactericidal activity against Pseudomonas aeruginosa assessed as live bacterial population at 1 uM incubated for 30 mins followed by 1 washing by propidium iodide staining based flow cytometry; type: functional; summary of the method: as §3
Escherichia coli [23] = assay: Photobactericidal activity against Escherichia coli assessed as dead bacteria with permeable membrane at 1 uM incubated for 30 mins followed by 1 washing by propidium iodide staining based flow cytometry; type: functional; summary of the method: as §3
Escherichia coli [24] = assay: Photobactericidal activity against Escherichia coli assessed as PI-positive and PS-positive cell population at 1 uM incubated for 30 mins followed by 1 washing by propidium iodide staining based flow cytometry; type: functional; summary of the method: as §3
Escherichia coli [25] = assay: Photobactericidal activity against Escherichia coli assessed as live bacterial population at 1 uM incubated for 30 mins followed by 1 washing by propidium iodide staining based flow cytometry; type: functional; summary of the method: as §3
Escherichia coli [26] = assay: Photobactericidal activity against Escherichia coli assessed as live bacterial cells with membrane integrity loss at 1 uM incubated for 30 mins followed by 1 washing by propidium iodide staining based flow cytometry; type: functional; summary of the method: as §3
Staphylococcus aureus [27] = assay: Photobactericidal activity against Staphylococcus aureus assessed as dead bacteria with permeable membrane at 1 uM incubated for 30 mins followed by 3 washings by propidium iodide staining based flow cytometry; type: functional; summary of the method: as §3
Staphylococcus aureus [28] = assay: Photobactericidal activity against Staphylococcus aureus assessed as PI-positive and PS-positive cell population at 1 uM incubated for 30 mins followed by 3 washings by propidium iodide staining based flow cytometry; type: functional; summary of the method: as §3
Staphylococcus aureus [29] = assay: Photobactericidal activity against Staphylococcus aureus assessed as live bacterial population at 1 uM incubated for 30 mins followed by 3 washings by propidium iodide staining based flow cytometry; type: functional; summary of the method: as §3
Staphylococcus aureus [30] = assay: Photobactericidal activity against Staphylococcus aureus assessed as live bacterial cells with membrane integrity loss at 1 uM incubated for 30 mins followed by 3 washings by propidium iodide staining based flow cytometry; type: functional; summary of the method: as §3
Pseudomonas aeruginosa [31] = assay: Photobactericidal activity against Pseudomonas aeruginosa assessed as dead bacteria with permeable membrane at 1 uM incubated for 30 mins followed by 3 washings by propidium iodide staining based flow cytometry; type: functional; summary of the method: as §3
Pseudomonas aeruginosa [32] = assay: Photobactericidal activity against Pseudomonas aeruginosa assessed as PI-positive and PS-positive cell population at 1 uM incubated for 30 mins followed by 3 washings by propidium iodide staining based flow cytometry; type: functional; summary of the method: as §3
Pseudomonas aeruginosa [33] = assay: Photobactericidal activity against Pseudomonas aeruginosa assessed as live bacterial population at 1 uM incubated for 30 mins followed by 3 washings by propidium iodide staining based flow cytometry; type: functional; summary of the method: as §3
Pseudomonas aeruginosa [34] = assay: Photobactericidal activity against Pseudomonas aeruginosa assessed as live bacterial cells with membrane integrity loss at 1 uM incubated for 30 mins followed by 3 washings by propidium iodide staining based flow cytometry; type: functional; summary of the method: as §3
Escherichia coli [35] = assay: Photobactericidal activity against Escherichia coli assessed as dead bacteria with permeable membrane at 1 uM incubated for 30 mins followed by 3 washings by propidium iodide staining based flow cytometry; type: functional; summary of the method: as §3
Escherichia coli [36] = assay: Photobactericidal activity against Escherichia coli assessed as PI-positive and PS-positive cell population at 1 uM incubated for 30 mins followed by 3 washings by propidium iodide staining based flow cytometry; type: functional; summary of the method: as §3
Escherichia coli [37] = assay: Photobactericidal activity against Escherichia coli assessed as live bacterial population at 1 uM incubated for 30 mins followed by 3 washings by propidium iodide staining based flow cytometry; type: functional; summary of the method: as §3
Escherichia coli [38] = assay: Photobactericidal activity against Escherichia coli assessed as live bacterial cells with membrane integrity loss at 1 uM incubated for 30 mins followed by 3 washings by propidium iodide staining based flow cytometry; type: functional; summary of the method: as §3

`CCCCCCCC(=O)N[C@@H](CSC1CC(=O)N(CCCCCC(=O)Nc2ccc(-c3c4nc(c(-c5cc[n+](C)cc5)c5ccc([nH]5)c(-c5cc[n+](C)cc5)c5nc(c(-c6cc[n+](C)cc6)c6ccc3[nH]6)C=C5)C=C4)cc2)C1=O)C(=O)N[C@H](C(=O)N[C@@H](CCN)C(=O)N[C@H]1CCNC(=O)[C@H]([C@@H](C)O)NC(=O)[C@H](CCN)NC(=O)[C@H](CCN)NC(=O)[C@H](CC(C)C)NC(=O)[C@@H](Cc2ccccc2)NC(=O)[C@H](CCN)NC1=O)[C@@H](C)O.[I-].[I-].[I-]` (stereo partly drawn) was tested, and the Activity (Staphylococcus aureus [1]) was “Active”, the Activity (Pseudomonas aeruginosa [2]) was “Active” and the MBC (Staphylococcus aureus [3]) was 0.8 µM. It also gave an MBC (Pseudomonas aeruginosa [4]) of 2.5 µM, an MBC (Pseudomonas aeruginosa [5]) of 10 µM and an MBC (Escherichia coli [6]) of 0.5 µM. The MBC (Escherichia coli [7]) was 1.2 to 5 µM, the Activity (Escherichia coli [8]) was “Active” and the Activity (Pseudomonas aeruginosa [9]) was 80%. The Activity (Pseudomonas aeruginosa [10]) was 80%, the Activity (Staphylococcus aureus [11]) was “Active” and the Activity (NHDF [12]) was “Non-Toxic”. For the same compound, the Activity (NHDF [13]) was “Non-Toxic”.

`CCCCCCCC(=O)N[C@@H](CSC1CC(=O)N(CCCCCC(=O)Nc2ccc(-c3c4nc(c(-c5cc[n+](C)cc5)c5ccc([nH]5)c(-c5cc[n+](C)cc5)c5nc(c(-c6cc[n+](C)cc6)c6ccc3[nH]6)C=C5)C=C4)cc2)C1=O)C(=O)N[C@H](C(=O)N[C@@H](CCCCN)C(=O)N[C@H]1CCNC(=O)[C@H]([C@@H](C)O)NC(=O)[C@H](CCCCN)NC(=O)[C@H](CCCCN)NC(=O)[C@H](CC(C)C)NC(=O)[C@@H](Cc2ccccc2)NC(=O)[C@H](CCCCN)NC1=O)[C@@H](C)O.[I-].[I-].[I-]` (stereo partly drawn) was tested, and the Activity (Staphylococcus aureus [14]) was 1.6%, the MBC (Staphylococcus aureus [3]) was 1.2 µM and the MBC (Pseudomonas aeruginosa [4]) was 8 µM. The MBC (Pseudomonas aeruginosa [5]) was over 100 µM, the MBC (Escherichia coli [6]) was 0.8 µM and the MBC (Escherichia coli [7]) was 25 µM. The Activity (Staphylococcus aureus [15]) was “Active”, the Activity (Escherichia coli [16]) was “Active” and the Activity (Pseudomonas aeruginosa [17]) was “Active”. It also gave an Activity (Staphylococcus aureus [18]) of 3.2%, an Activity (Staphylococcus aureus [19]) of 75.6% and an Activity (Staphylococcus aureus [20]) of 19.7%. For the same compound, the Activity (Pseudomonas aeruginosa [21]) was 19.3%, the Activity (Pseudomonas aeruginosa [9]) was 43.1% and the Activity (Pseudomonas aeruginosa [22]) was 34.6%. The Activity (Pseudomonas aeruginosa [10]) was 3%, the Activity (Escherichia coli [23]) was 1.8% and the Activity (Escherichia coli [24]) was 14%. It also gave an Activity (Escherichia coli [25]) of 69.7%, an Activity (Escherichia coli [26]) of 14.6% and an Activity (Staphylococcus aureus [27]) of 4.4%. It also gave an Activity (Staphylococcus aureus [28]) of 5.8%, an Activity (Staphylococcus aureus [29]) of 70.8% and an Activity (Staphylococcus aureus [30]) of 19%. For the same compound, the Activity (Pseudomonas aeruginosa [31]) was 37.7%, the Activity (Pseudomonas aeruginosa [32]) was 28.9% and the Activity (Pseudomonas aeruginosa [33]) was 31.6%. For the same compound, the Activity (Pseudomonas aeruginosa [34]) was 1.9%, the Activity (Escherichia coli [35]) was 5.2% and the Activity (Escherichia coli [36]) was 22.8%. For the same compound, the Activity (Escherichia coli [37]) was 62.5%, the Activity (Escherichia coli [38]) was 9.6% and the Activity (Staphylococcus aureus [11]) was “Active”. For the same compound, the Activity (NHDF [12]) was “Non-Toxic” and the Activity (NHDF [13]) was “Non-Toxic”.
